Most compounds without a hit are left out; they make up all but 2.1% or so of the library.
MEKK3 PB1 HTS: MEKK3-MEK5 PB1 interaction, increase or decrease; hit rate 1.4% among 290,000; binding response (% of control), % at 10 µM; bead-based flow cytometry, Alexa488-MEK5 binding to MEKK3; actives lie on both sides; 0 = blocked by unlabeled MEK5, 100 = vehicle; Q99759;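 active = binding response more than 3 SD above or below the average of its plate-row segment, actives on both sides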;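 note: Alexa488 bead fluorescence after subtracting the streptavidin-only scavenger bead signal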
STK33 kinase inh: inhibitors of human STK33 kinase | Q9BYT3 | purified STK33, MBP phosphorylation, ADP-Glo luminescence | inhibition, % at 10 µM | hit rate 0.073% among 320,000 | AID 2661;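 active = inhibition at or above 25%, using the most active replicate where run in duplicate; inactive = inhibition below 25%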
GSK3B inh: human GSK3beta kinase inhibition. P49841. GST-GSK3beta kinase, ADP-Glo luminescence, 60 min; stronger effect = lower value. activity score (negative = inhibition), % at 10 µM. hit rate 0.038% among 300,000. AID 2097;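 active = more than half of replicate wells score below -50%, meaning over 50% inhibition versus plate controls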;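 note: 0% = median DMSO wells and -100% = median GW8510 positive control wells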
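Test system – GST-tagged human GSK3beta kinase, cell-free · Incubation – 60 min enzyme reaction, room temperature · Signal – ADP-Glo luminescence · Also added – peptide substrate and ATP at 25 µM · Controls – DMSO neutral wells and GW8510 at 20 µM as positive · Buffer or medium – Tris/MgCl2 kinase buffer · Measure – Luminescence-derived activity versus plate DMSO and GW8510 wells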
MEKK2wt PB1 HTS: raises or lowers MEK5 binding to wildtype human MEKK2 PB1 domain | bead flow cytometry, Alexa488-MEK5 binding to MEKK2 WT; actives lie on both sides | Q9Y2U5 | AID 1531 | binding response (% of control), % at 10 µM | hit rate 1.1% among 290,000; in the data active = binding response below about 67% or above about 130%
GSK3 alpha inh: human GSK-3 alpha kinase inhibition. ADP-Glo luminescence, 60 min. AID 2650. P49840. hit rate 0.1% among 320,000. inhibition, % at 10 µM;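 active = more than half of replicates show inhibition above 20%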;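 note: GST-tagged GSK-3 alpha with peptide substrate and 25 µM ATP; 0% = DMSO neutral wells and 100% = GW8510 positive control wells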
Target sequence (P49840 whole entry, looked up): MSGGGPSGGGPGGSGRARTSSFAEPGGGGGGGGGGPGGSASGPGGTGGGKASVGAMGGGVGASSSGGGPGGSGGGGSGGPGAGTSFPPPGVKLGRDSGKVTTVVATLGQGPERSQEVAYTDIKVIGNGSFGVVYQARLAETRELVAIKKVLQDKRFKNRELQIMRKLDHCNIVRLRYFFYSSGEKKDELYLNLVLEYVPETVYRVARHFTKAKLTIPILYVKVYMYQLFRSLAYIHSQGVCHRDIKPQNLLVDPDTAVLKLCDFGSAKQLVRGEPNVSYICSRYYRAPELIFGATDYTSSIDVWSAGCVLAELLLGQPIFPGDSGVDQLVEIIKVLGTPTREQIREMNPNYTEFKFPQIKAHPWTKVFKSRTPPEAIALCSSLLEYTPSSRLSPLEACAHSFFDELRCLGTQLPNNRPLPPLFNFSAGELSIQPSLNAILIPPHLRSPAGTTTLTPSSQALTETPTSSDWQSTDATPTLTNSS
MEKK2mut PB1 HTS: signal of MEK5 binding to mutant human MEKK2 PB1 domain. bead flow cytometry, Alexa488-MEK5 binding to MEKK2 mutant. percent response, % at 10 µM. hit rate 0.35% among 290,000. AID 1530; in the data active = percent response above about 24%, passing the limit was not always enough
Numbers without * were called inactive; . = no result given; + = active, no number; [ ] = dose if it differs, or a comment.

SMILES | MEKK3 PB1 HTS | STK33 kinase inh | GSK3B inh | MEKK2wt PB1 HTS | GSK3 alpha inh | MEKK2mut PB1 HTS
C[C@H]1CCC[C@@]2(O[C@@H](CCO)C[C@@H](O)[C@@H]2O)O1 | 92 | 0 | -1 | 89 | 0 | 4
O=C(NC(=O)c1csnn1)Nc1ccccc1Cl | 101 | -2 | -3 | 102 | -3 | -3
Oc1ccc(/C=N/n2c(-c3ccccc3)n[nH]c2=S)cc1 | 100 | 34* | -2 | 100 | 6 | 0
Cc1ccccc1OCC(O)CN1CCCCC1 (stereo not given) | 82 | 0 | 1 | 84 | -3 | -15
C/C=C/Cn1c(SCc2ccc(Cl)cc2)nc2c1c(=O)[nH]c(=O)n2C | 103 | 29* | -2 | 103 | 2 | 6
Oc1[nH]c2ccccc2c1C=Nc1ccc2c(c1)OCO2 | 100 | 26* | -32 | 99 | 16 | 4
CCCC1=C(C(=O)OCC)C(c2cccs2)n2ncnc2N1 (stereo not given) | 92 | -1 | -42 | 85 | 61* | -3
CCc1ncc(CN2CCCC(C(=O)Nc3cccc(-c4ccc(F)cc4)c3)C2)cn1 (stereo not given) | 103 | 0 | 1 | 114 | -5 | 7
Cc1nc(Nc2nc(CSc3nc4ccccc4[nH]3)cc(=O)[nH]2)nc2ccccc12 | 92 | 1 | 12 | 96 | 1 | -1
CCCCn1c(N)c(N(CCOC)C(=O)CSCc2ccc(C)cc2)c(=O)[nH]c1=O | . | -1 | -3 | . | 0 | .
CC(=O)N(C1=C(N2CCOCC2)C(=O)c2ccccc2C1=O)c1ccc(C(=O)O)cc1 | 99 | -2 | -1 | -1.0* | 0 | 2
COc1ccc(NC(=O)CNc2cccc(S(=O)(=O)N3CCCCCC3)c2)c([N+](=O)[O-])c1 | . | -1 | . | . | -8 | .
COc1ccc(-c2nn(-c3ccccc3)cc2/C=N/NC(=S)NC(C)C)cc1OC | 104 | -1 | 3 | 96 | -2 | -2
CC(C)(C)c1cc(Br)c(O)c(N=Nc2ccc(S(=O)(=O)N3CCOCC3)cc2)c1 | 100 | 0 | 1 | 91 | -1 | 0
Nc1nc(Nc2cccc(Cl)c2)nc(NCCO)c1[N+](=O)[O-] | 100 | 9 | -50* | 94 | 73* | -3
O=c1ccc(S(=O)(=O)N2CCCC2)cn1Cc1ccc(Cl)cc1Cl | . | 0 | . | . | 2 | .
COc1ccc(-n2cc(CNCc3cccnc3)c(-c3cccc(F)c3)n2)cc1 | 88 | 1 | 0 | 125 | 2 | 16
CCN(CC)c1ccc(/C=C/C(=O)C2C(=O)C=C(C)OC2=O)cc1 (stereo not given) | 108 | 1 | 5 | 72 | 1 | 61*
C=CCc1cc(C)ccc1OCCOCCn1ccnc1 | 100 | 0 | -2 | 97 | 0 | -1
CCc1ccc(CNc2ccc3c(c2)ncn3C(C)(C)C)cc1 | 99 | 0 | 0 | 111 | -3 | 7
O=C1c2ccccc2-c2onc3c(N4CCN(CCO)CC4)cc(N4CCN(C(=O)c5ccco5)CC4)c1c23 | 81*[inhibitor] | 1 | 0 | 85 | 7 | 3
CCOC(=O)C1(CCOC)CCN(C/C=C/c2ccccc2OC)CC1 | 100 | -1 | 1 | 102 | -1 | 5
COC(=O)C1(CCSC)NC(c2ccc(O)cc2)C2C(=O)N(c3ccc(F)cc3)C(=O)C21 (stereo not given) | 102 | 0 | -1 | 95 | 1 | -7
Oc1ccc(-c2nc3ccccc3s2)c(O)c1 | 93 | 2 | -3 | -2.0* | 1 | 2
CCOc1cccc2sc(N(CCN(C)C)C(=O)/C=C/c3cccs3)nc12 | 105 | -1 | 3 | 144* | 0 | 26*
SMILES | MEKK3 PB1 HTS | STK33 kinase inh | GSK3B inh | MEKK2wt PB1 HTS | GSK3 alpha inh | MEKK2mut PB1 HTS
Cc1cnc(NC(=O)C2CC(=O)N(c3ccc4c(c3)OCCO4)C2)s1 (stereo not given) | . | -1 | . | . | 50* | .
CC1CC(C)CN(CCCNC(=O)c2cc3c(s2)-c2ccccc2OC3)C1 (stereo not given) | 106 | 0 | -3 | 142* | 8 | 25*
CC(=O)NS(=O)(=O)c1ccc2c(c1)C(=O)c1cc(S(=O)(=O)NC(C)=O)ccc1-2 | 98 | -1 | 2 | -8.0* | -1 | -3
CCOc1ccc(N/C=C/C(=O)c2ccc(OC)cc2)cc1 | 99 | -1 | 0 | 102 | -2 | 1
CCC(Cc1ccccc1)n1c(=S)[nH]c2ccccc2c1=O (stereo not given) | 136* | 0 | 2 | . | -3 | +
CCOc1cccc2sc(N(CCCN(C)C)C(=O)c3ccc(S(=O)(=O)N(CC)Cc4ccccc4)cc3)nc12 | 113 | 2 | 0 | 227* | -2 | 54*
CCc1ccc(NC(=S)Nc2ccc3cn[nH]c3c2)cc1 | 101 | 31* | 0 | 98 | 19 | 1
Cc1ccc2oc(=O)c3cc(C(=O)NCCCN4CCCC(C)C4)sc3c2c1 (stereo not given) | 105 | -2 | 6 | 136* | 2 | 16
COc1ccc(Cc2c(N)nc(N)nc2N)cc1 | 100 | 1 | -2 | 110 | -1 | 9
O=C1C2CCCN2c2ccc(S(=O)(=O)N3CCOCC3)cc2N1Cc1cccc(C(F)(F)F)c1 (stereo not given) | 98 | 0 | 1 | -8.0* | -10 | 0
COc1cc2c(ccc3cc(OC)c(OC)c(O)c32)cc1O | 105 | 35* | 0 | 104 | 38 | 5
C[C@@H]1CN([C@H](C)CO)C(=O)c2cc(NC(=O)Nc3ccc4c(c3)OCO4)ccc2O[C@H]1CN(C)Cc1ccncc1 | . | -1 | . | . | -3 | .
CCCCN(C)CC(O)Cn1cc(/C=C/C(=O)c2cccs2)c2ccccc21 (stereo not given) | 105 | 10 | 1 | 131 | 2 | 2
Cc1cccc(NS(=O)(=O)c2ccc3c(c2)Cc2cc(S(=O)(=O)Nc4cccc(C)c4C)ccc2-3)c1C | 88 | -2 | . | -3.0* | -4 | 0
CC1CC(C)CN(CCCNC(=O)c2cc3c(=O)[nH]c4ccccc4c3n2C)C1 (stereo not given) | 108 | 0 | -1 | 114 | -1 | 15
CC(C)[C@H](NS(=O)(=O)c1ccccc1F)C(=O)NC1CCCCC1 | . | 4 | . | . | 4 | .
O=C(O)c1ccccc1C(=O)Nc1ccccc1 | 101 | -1 | -1 | 103 | 3 | 2
O=C(O)c1ccc(NC(=S)NC(=O)c2cccc(COc3ccccc3)c2)cc1 | 103 | 1 | 0 | 89 | 0 | -6
COc1ccc(CSc2nc3ccccc3c(=O)n2CCCN2CCOCC2)cc1F | 105 | 0 | 1 | 114 | -4 | 5
COc1ccc(S(=O)(=O)N2N=C(c3cccc(NS(C)(=O)=O)c3)CC2c2ccco2)cc1 (stereo not given) | 100 | -1 | -1 | 14* | 0 | 21
O=c1c2ccccc2sc2ccc(NCCCN3CCOCC3)cc12 | 105 | 57* | -3 | 131 | 9 | 7
Cc1cc(Cl)c2oc(C(=O)N(C)CC3CCOCC3)c(C)c2c1 | 31*[inhibitor] | 1 | -2 | 43*[inhibitor] | 0 | -39
